# From ChEMBL document CHEMBL4014307, “Diindolylmethane Derivatives: Potent Agonists of the Immunostimulatory Orphan G Protein-Coupled Receptor GPR84” (J Med Chem, 2017)
# Calls of active or inactive are those of the source.
# Columns and labels:
# [1] = biological target: T1, G-protein coupled receptor 84 (Homo sapiens, UniProt Q9NQS5); assay: Positive allosteric modulation of Gi coupled human GPR84 expressed in CHO cells assessed as potentiation of decanoic acid-induced inhibition of forskolin-induced cAMP accumulation by measuring increase in fold shift in decanoic acid EC50 at 0.1 to 30 uM after 15 mins in presence of [3H]-cAMP by radiometric assay; assay type: functional, cell-based
# T1 sequence (Q9NQS5 whole entry): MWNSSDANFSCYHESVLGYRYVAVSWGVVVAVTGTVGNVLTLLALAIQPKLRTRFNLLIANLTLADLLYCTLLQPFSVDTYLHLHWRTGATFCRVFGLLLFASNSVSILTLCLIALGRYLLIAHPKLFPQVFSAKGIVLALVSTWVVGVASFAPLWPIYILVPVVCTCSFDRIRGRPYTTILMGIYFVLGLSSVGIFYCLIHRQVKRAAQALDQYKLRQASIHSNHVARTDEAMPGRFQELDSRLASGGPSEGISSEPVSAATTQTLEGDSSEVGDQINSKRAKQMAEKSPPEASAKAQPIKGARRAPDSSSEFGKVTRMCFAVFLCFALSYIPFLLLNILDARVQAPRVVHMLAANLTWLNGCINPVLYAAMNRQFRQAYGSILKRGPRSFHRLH
# [2] = biological target: T2, Free fatty acid receptor 4 (Homo sapiens) (UniProt Q5NUL3); assay: Agonist activity at human FFAR4 expressed in CHO cells assessed as beta-arrestin recruitment at 10 uM after 90 mins by beta-galactosidase complementation assay; assay type: cell-based
# T2 sequence (whole entry): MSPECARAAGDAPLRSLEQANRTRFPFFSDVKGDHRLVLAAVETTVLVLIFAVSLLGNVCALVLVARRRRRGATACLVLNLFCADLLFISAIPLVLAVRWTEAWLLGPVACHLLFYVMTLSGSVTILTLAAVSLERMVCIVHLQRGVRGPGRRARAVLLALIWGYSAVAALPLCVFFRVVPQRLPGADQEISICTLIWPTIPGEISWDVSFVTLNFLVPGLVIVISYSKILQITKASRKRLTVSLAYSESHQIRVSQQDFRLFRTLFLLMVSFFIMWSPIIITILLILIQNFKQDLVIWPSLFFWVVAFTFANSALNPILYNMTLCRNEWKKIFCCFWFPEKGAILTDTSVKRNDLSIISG
# In short: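 Human FFAR4 in CHO β-galactosidase complementation cells, 30,000 per well, serum-free F12 ~4 h before assay; final DMSO 1 %, compounds 10 µM. Agonist mode: 90 min with agonist, then detection 60 min rt dark; luminescence. 3–4 experiments in duplicate.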
# [3] = biological target: G-protein coupled receptor 35 (Homo sapiens) (UniProt Q9HC97); assay: Agonist activity at human GPR35 at 10 uM
# G-protein coupled receptor 35 (Homo sapiens), sequence (Q9HC97 whole entry): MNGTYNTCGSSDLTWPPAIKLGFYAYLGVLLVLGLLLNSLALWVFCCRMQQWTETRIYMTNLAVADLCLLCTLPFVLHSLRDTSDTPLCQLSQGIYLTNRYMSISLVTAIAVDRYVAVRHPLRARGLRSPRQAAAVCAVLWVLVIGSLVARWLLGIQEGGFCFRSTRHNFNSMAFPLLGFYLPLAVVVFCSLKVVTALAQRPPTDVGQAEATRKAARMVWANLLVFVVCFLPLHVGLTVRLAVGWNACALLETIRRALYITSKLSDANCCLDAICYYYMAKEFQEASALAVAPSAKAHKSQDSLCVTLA
# [4] = biological target: T1, G-protein coupled receptor 84; assay: Agonist activity at human GPR84 expressed in CHO cells assessed as beta-arrestin recruitment at 10 uM after 90 mins by beta-galactosidase complementation assay relative to embelin; assay type: cell-based
# In short: (§1)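 CHO cells co-expressing human GPR84–β-galactosidase fragment and β-arrestin–complementary fragment, 20,000 per well. Compounds in DMSO (final ≤1 %) added for 90 min, then detection reagent for 60 min at rt; luminescence read. Three to five independent experiments in duplicate.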
# [5] = biological target: T1, G-protein coupled receptor 84; assay: Agonist activity at Gi coupled human GPR84 expressed in CHO cells assessed as inhibition of forskolin-induced cAMP accumulation after 15 mins in presence of [3H]-cAMP by radiometric assay; assay type: functional, cell-based
# In short: (§2)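 Forskolin (10 µM) added with or without test compound for 15 min. Cells lysed in hot (90 °C) EDTA/Triton X-100 solution. cAMP measured radiometrically with bovine adrenal binding protein and [³H]cAMP, expressed as % of forskolin-alone response.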
# [6] = biological target: Free fatty acid receptor 1 (Homo sapiens, UniProt O14842); assay: Agonist activity at Gq protein coupled human FFAR1 expressed in human 1321N1 cells assessed as induction of intracellular calcium level at 10 uM measured at 1.2 secs time interval by Fluo-4-AM dye based fluorescence assay; assay type: functional, cell-based
# Free fatty acid receptor 1, sequence (O14842 whole entry): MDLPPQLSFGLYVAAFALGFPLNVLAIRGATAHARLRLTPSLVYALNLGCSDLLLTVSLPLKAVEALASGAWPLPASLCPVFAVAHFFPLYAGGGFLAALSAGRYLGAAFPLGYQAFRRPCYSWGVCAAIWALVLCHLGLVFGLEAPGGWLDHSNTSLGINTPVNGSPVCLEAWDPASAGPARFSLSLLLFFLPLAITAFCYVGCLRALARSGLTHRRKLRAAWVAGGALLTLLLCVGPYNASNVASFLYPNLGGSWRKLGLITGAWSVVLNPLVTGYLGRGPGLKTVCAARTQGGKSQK
# In short: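 1321N1 astrocytoma cells retrovirally expressing human FFAR1, 50,000 per well, loaded 60 min at rt in dark with 3 µM Fluo-4-AM and 0.06 % Pluronic F-127 in HBSS. Compounds at 10 µM final; antagonist mode uses 30 min preincubation before TUG-424 (final 1 µM). Fluorescence at 520 nm (excitation 485 nm), 90 reads at 1.2 s intervals. Normalized to TUG-424 at 10 µM (agonist) or 1 µM (antagonist).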
# [7] = biological target: T2, Free fatty acid receptor 4 (Homo sapiens); assay: Antagonist activity at human FFAR4 expressed in CHO cells assessed as inhibition of TUG-89-induced beta-arrestin recruitment at 10 uM preincubated for 30 mins followed by TUG-89 addition measured after 90 mins by beta-galactosidase complementation assay; assay type: cell-based
# [8] = biological target: T1, G-protein coupled receptor 84; assay: Agonist activity at Gi coupled human GPR84 expressed in CHO cells assessed as inhibition of forskolin-induced cAMP accumulation at 10 uM after 15 mins in presence of [3H]-cAMP by radiometric assay relative to decanoic acid; assay type: functional, cell-based; in short: as §2
# [9] = biological target: T1, G-protein coupled receptor 84; assay: Antagonist activity at Gi coupled human GPR84 expressed in CHO cells assessed as inhibition of decanoic acid-induced receptor activation at 10 uM; assay type: cell-based
# [10] = biological target: T1, G-protein coupled receptor 84; assay: Agonist activity at human GPR84 expressed in CHO cells assessed as beta-arrestin recruitment after 90 mins by beta-galactosidase complementation assay; assay type: cell-based; in short: as §1
# CHO = assay: Effect on forskolin-induced cAMP accumulation in CHO cells preincubated for 5 mins followed by forskolin addition measured after 15 mins in presence of [3H]-cAMP by radiometric assay; assay type: ADME, cell-based, Cricetulus griseus; conditions: chinese hamster, 0.25 h
# In short: as §2, with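 “CHO cells stably expressing human GPR84, or the parent non-transfected CHO line, incubated in HBSS (pH 7.4) at 37 °C with RO-20-1724 (final 40 µM). Forskolin” for “Forskolin”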
# [11] = Stability of the compound in pH 1.2 artificial gastric fluid containing HCl, NaCl and pepsin assessed as parent compound remaining at 100 uM after 4 hrs by HPLC-MS analysis
# In short: (§3)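 Stock (2.5 mM in methanol/acetonitrile 1:1) diluted to 100 µM final in water, 0.01 % aqueous ammonia (pH 9), 1 mM NaOH (pH 11), or artificial gastric acid (pepsin, NaCl, HCl; pH 1.2). Incubated at 37 °C up to 24 h, sampled at intervals. Analysed by LC-ESI-MS on C18 at 25 °C with water/2 mM ammonium acetate–acetonitrile gradient.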
# [12] = Stability of the compound in water at 100 uM up to 24 hrs by HPLC-MS analysis; assay type: physicochemical; conditions: buffer; in short: as §3
# [13] = biological target: T3, Aryl hydrocarbon receptor (Homo sapiens, UniProt P35869); assay: Activation of AhR in human HepG2 cells assessed as induction of CYP1A1 mRNA expression at 20 uM after 18 hrs by RT-PCR method; assay type: ADME, cell-based
# T3 sequence (P35869 whole entry): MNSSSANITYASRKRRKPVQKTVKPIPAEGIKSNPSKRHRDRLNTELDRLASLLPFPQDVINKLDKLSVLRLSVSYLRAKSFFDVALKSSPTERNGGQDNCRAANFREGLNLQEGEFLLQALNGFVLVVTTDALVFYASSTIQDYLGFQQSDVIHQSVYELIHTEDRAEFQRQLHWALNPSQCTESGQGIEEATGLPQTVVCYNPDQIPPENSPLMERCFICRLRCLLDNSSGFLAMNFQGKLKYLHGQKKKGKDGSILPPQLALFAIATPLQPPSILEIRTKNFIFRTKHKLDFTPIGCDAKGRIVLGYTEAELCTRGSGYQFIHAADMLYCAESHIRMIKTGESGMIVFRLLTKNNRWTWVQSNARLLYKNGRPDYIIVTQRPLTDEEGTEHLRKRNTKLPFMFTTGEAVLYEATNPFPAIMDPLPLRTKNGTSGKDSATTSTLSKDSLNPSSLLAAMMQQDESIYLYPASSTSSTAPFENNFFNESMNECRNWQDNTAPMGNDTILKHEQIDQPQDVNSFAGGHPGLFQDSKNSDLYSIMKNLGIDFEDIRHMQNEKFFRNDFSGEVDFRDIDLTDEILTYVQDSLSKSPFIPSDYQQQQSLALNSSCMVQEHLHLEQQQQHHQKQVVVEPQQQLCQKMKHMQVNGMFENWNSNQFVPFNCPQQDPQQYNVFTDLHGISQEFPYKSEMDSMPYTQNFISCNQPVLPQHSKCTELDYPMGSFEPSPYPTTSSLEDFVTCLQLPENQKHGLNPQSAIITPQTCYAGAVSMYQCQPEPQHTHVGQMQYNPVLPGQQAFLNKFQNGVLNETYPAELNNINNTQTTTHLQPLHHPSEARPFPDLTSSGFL
# In short: (§4)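 HepG2 cells (3x10^5 cells/ml) stimulated 18 h with 5 µM or 20 µM test compound or left untreated; 3-methylcholanthrene (10 µM) as positive control. RNA extracted for read-out; three independent experiments.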
# [14] = Stability of the compound in 1 mM sodium hydroxide solution at 100 uM at pH 11 up to 24 hrs by HPLC-MS analysis; assay type: physicochemical; conditions: buffer, pH 11, 24 h; in short: as §3
# [15] = Stability of the compound in 0.01% ammonia solution at 100 uM at pH 9 up to 24 hrs by HPLC-MS analysis; assay type: physicochemical; conditions: buffer, pH 9, 24 h; in short: as §3
# [16] = biological target: T1, G-protein coupled receptor 84; assay: Ratio of EC50 for human GPR84 expressed in CHO cells assessed as beta-arrestin recruitment to EC50 for Gi coupled human GPR84 expressed in CHO cells assessed as inhibition of forskolin-induced cAMP accumulation; assay type: functional, cell-based
# [17] = biological target: T1, G-protein coupled receptor 84; assay: Agonist activity at Gi coupled human GPR84 expressed in CHO cells assessed as inhibition of forskolin-induced cAMP accumulation up to 100 uM preincubated for 5 mins followed by forskolin addition measured after 15 mins in presence of [3H]-cAMP by radiometric assay; assay type: functional, cell-based
# In short: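 Concentration-response in CHO-hGPR84 cells. Compound preincubated 5 min, then forskolin 10 µM added for a further 15 min. Maximal forskolin-induced cAMP without agonist set as 100 %. […] Mean ± SEM of 3 independent experiments in duplicate.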
# [18] = biological target: T3, Aryl hydrocarbon receptor; assay: Activation of AhR in human HepG2 cells assessed as induction of CYP1A1 mRNA expression at 10 uM after 18 hrs by RT-PCR method; assay type: ADME, cell-based
# In short: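 HepG2 cells seeded at 3x10^5 cells/ml were exposed to compound for 18 h alongside untreated cells and a 3-methylcholanthrene (10 µM) positive control. Total RNA was then extracted for transcript measurement. Three independent experiments were run.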
# [19] = biological target: T3, Aryl hydrocarbon receptor; assay: Activation of AhR in human HepG2 cells assessed as induction of CYP1A1 mRNA expression after 18 hrs by RT-PCR method; assay type: ADME, cell-based; in short: as §4
# [20] = Stability of the compound in pH 1.2 artificial gastric fluid containing HCl, NaCl and pepsin assessed as parent compound remaining at 100 uM after 1 hr by HPLC-MS analysis; in short: as §3
# [21] = Stability of the compound in pH 1.2 artificial gastric fluid containing HCl, NaCl and pepsin assessed as parent compound remaining at 100 uM after 2 hrs by HPLC-MS analysis; in short: as §3
# [22] = biological target: T3, Aryl hydrocarbon receptor; assay: Activation of AhR in human HepG2 cells assessed as induction of CYP1A1 mRNA expression at 5 to 20 uM after 18 hrs by RT-PCR method; assay type: ADME, cell-based; in short: as §4
# [23] = Stability of the compound in pH 1.2 artificial gastric fluid containing HCl, NaCl and pepsin at 100 uM up to 24 hrs by HPLC-MS analysis; in short: as §3
Compound,Activity [2],Activity [3],Emax [4],EC50 [5],Activity [6],inhibition [7],Emax [8],EC50 [10],Stability [12],inhibition [5],Stability [14],Stability [15],Activity (CHO),Stability [11],other results
Cc1ccc2cc3c(ccc4ccccc43)c3c2c1CC3 [3-METHYLCHOLANTHRENE],,,,,,,,,,,,,,,inhibition [17]: inactive; Activity [18]: Active
c1ccc2c(Cc3c[nH]c4ccccc34)c[nH]c2c1 [ARUNDINE],inactive,inactive,60%,,inactive,inactive,125%,,Stable,Dose-dependent effect,Stable,Stable,Non-Toxic,35%,Activity [19]: Dose-dependent effect; Stability [20]: 63%; fold change (FC) [8]: 29; Stability [21]: 49%
Fc1cc(F)c2[nH]cc(Cc3c[nH]c4c(F)cc(F)cc34)c2c1,inactive,inactive,385%,,inactive,inactive,131%,,,Dose-dependent effect,,,Non-Toxic,,Activity [22]: Not Active

# Second part, led by results:
Activity [2],Activity [3],Emax [4],EC50 [5],Activity [6],inhibition [7],Emax [8],EC50 [10],Stability [12],inhibition [5],Stability [14],Stability [15],Compound,Activity (CHO),Stability [11],other results
inactive,inactive,67%,> 10000 nM,inactive,inactive,-24%,2.97 µM,,,,,CCC(c1c[nH]c2ccccc12)c1c[nH]c2ccccc12,,,Activity [1]: inactive; inhibition [9]: inactive
inactive,inactive,125%,80 nM,inactive,inactive,117%,4.33 µM,Stable,Dose-dependent effect,Stable,Stable,Fc1ccc2[nH]cc(Cc3c[nH]c4ccc(F)cc34)c2c1,Non-Toxic,57%,Activity [13]: Not Active; Ratio EC50 [16]: 54
inactive,,99%,113 nM,inactive,inactive,129%,6.07 µM,Stable,,Stable,Stable,Fc1cccc2c(Cc3c[nH]c4c(F)cccc34)c[nH]c12,,,Stability [23]: Stable
